NLRP3 yeast inh – blocks the NALP3 inflammasome reconstituted in yeast; Yeast reconstituted NLRP3/ASC/caspase-1, beta-gal luminescence, 24 h; inhibition, % at 10 µM; 330,000 tested, 0.39% active; AID 2825;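 active = inhibition of 50% or more; inactive = inhibition below 50%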
Bfl-1 A1 inh – inhibitors of the anti-apoptotic protein A1, read as caspase activation; caspase activation, % (concentration not given with the values); 330,000 tested, 0.066% active; MEF A1-2A-BIM cells, Caspase-Glo 3/7 luminescence, 3 h; percent of clofoctol response, vehicle zero; AID 2462;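 active = over half of replicate activation scores above 10%, or exactly half above 10 with the replicate mean above 10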
Tb MetRS inh – Trypanosoma brucei MetRS inhibition | purified T. brucei MetRS, ATP depletion, Kinase-Glo luminescence | inhibition, % at 11.9 µM | 360,000 tested, 0.4% active | AID 624268;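 active = inhibition above a per-plate cutoff of the control wells' mean inhibition plus 3 SD, cut at about 5.5% in these data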
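System: purified T. brucei MetRS enzyme / Detection: Kinase-Glo luciferase luminescence reporting remaining unconsumed ATP / Medium: HEPES buffer with MgCl2, KCl, DTT, spermine, BSA, pyrophosphatase / Replication: singlicate, one well per compound / Evaluation: percent inhibition relative to median high and low control wells / Schedule: 2 h aminoacylation at 25 °C after 15 min preincubation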
NALP1 yeast inh – NALP1 inhibition | S. cerevisiae NALP1/ASC/caspase-1 growth, X-gal OD620, 72 h | 280,000 tested, 0.61% active | inhibition, % at 10 µM; in the data active = inhibition mostly above about 24%, no sharp cut-off; inactive = mostly below about 32%
MC4R antagonist – blocks human MC4R cAMP signaling. inhibition, % at 6.5 µM. MC4R-expressing cells, MTII-stimulated cAMP, LANCE TR-FRET. 360,000 tested, 0.48% active. P32245. AID 540295;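 active = inhibition above its plate's cutoff, the mean of tested wells on that plate plus 3 SD, cut at about 29% in these data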
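Test system: U2OS cells stably expressing human melanocortin 4 receptor (MC4R); also added: Melanotan II challenge; compound: 6.5 µM single dose; timing: 30-min compound preincubation, 1-h Melanotan II challenge, 1-h detection, room temperature; signal: Eu-cAMP/anti-cAMP TR-FRET, emission 671 nm; repeats: one well per compound, no replicates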
MC4R barr agon – activates human MC4R beta-arrestin recruitment; U2OS MC4R beta-arrestin complementation, luminescence; percent of melanotan II response, DMSO zero; 360,000 tested, 0.98% active; activation, % at 8.9 µM;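 active = activation above a per-plate cutoff, the mean activation of sample wells on that plate plus 3 SD, cut at about 8% in these data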
MC4R barr ag – human MC4R beta-arrestin agonism confirmation; shares compounds with MC4R barr agon; U2OS MC4R beta-arrestin recruitment, luminescence; scaled DMSO 0%, Melanotan II 100%; activation, % at 8.9 µM; 2,400 tested, 31% active; AID 602192;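 active = mean activation across replicates above the hit cutoff set in the earlier primary screen, cut at about 8% in these data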
MOR-DOR barr ag – activates mu-delta opioid heterodimer, MC4R agonist counter-screen; shares compounds with MC4R barr agon; U2OS PathHunter beta-arrestin, beta-gal luminescence; percent of deltorphin B response, DMSO zero; activation, % at 9.2 µM; 2,400 tested, 5.8% active; AID 602194;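 active = mean activation across replicates exceeds the hit threshold derived in the earlier primary screen, cut at about 18% in these data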
Target sequence (P35372 whole entry, looked up): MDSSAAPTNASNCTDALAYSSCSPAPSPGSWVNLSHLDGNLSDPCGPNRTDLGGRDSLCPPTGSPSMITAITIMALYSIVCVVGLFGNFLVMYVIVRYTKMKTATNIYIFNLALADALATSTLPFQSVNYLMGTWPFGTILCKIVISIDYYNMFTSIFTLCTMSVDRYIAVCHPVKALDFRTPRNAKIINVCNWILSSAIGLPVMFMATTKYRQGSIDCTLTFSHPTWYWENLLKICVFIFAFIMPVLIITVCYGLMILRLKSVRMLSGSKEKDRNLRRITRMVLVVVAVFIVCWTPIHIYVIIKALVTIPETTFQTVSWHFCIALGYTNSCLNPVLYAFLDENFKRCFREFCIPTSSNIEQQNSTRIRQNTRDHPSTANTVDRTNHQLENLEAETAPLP
Target sequence (P41143 whole entry, looked up): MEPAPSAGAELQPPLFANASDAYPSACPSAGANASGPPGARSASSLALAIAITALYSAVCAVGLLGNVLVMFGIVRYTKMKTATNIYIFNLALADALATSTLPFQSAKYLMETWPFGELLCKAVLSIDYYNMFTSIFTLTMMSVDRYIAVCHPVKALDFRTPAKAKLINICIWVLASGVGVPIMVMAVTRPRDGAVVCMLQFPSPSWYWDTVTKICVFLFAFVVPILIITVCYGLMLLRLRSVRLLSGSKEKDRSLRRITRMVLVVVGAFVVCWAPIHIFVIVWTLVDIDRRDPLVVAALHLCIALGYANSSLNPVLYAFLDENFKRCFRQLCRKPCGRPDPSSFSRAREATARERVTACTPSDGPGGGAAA
Large screens that a line does not name were inactive (follow-up assays come after a bar, where shown). Only some compounds are listed: those with a hit (about 2.5% of all), similar ones and a draw of the others.

COc1ccc(-c2ccc3c(c2)S(=O)(=O)c2cccc(C(=O)NC4CCCC4)c2C3=O)cc1OC	none (no result: NALP1 yeast inh)
CCOc1ccc(-n2cnnn2)cc1S(=O)(=O)NCc1ccccc1	MC4R barr agon 16 | MC4R barr ag inactive | MOR-DOR barr ag inactive
COc1ccc(NC(=O)CN(C)C(=O)c2sc3cc(Cl)ccc3c2Cl)cc1	none (no result: NALP1 yeast inh)
COc1ccc(-c2ccc(SCC(=O)Nc3nccs3)nn2)cc1OC	MC4R barr agon 10.6 | MC4R barr ag inactive | MOR-DOR barr ag inactive
Cc1ccc(NC(=O)C2CCN(S(=O)(=O)c3ccc(Cl)c(C(F)(F)F)c3)CC2)nc1	MC4R barr agon 9.9 (no result: NALP1 yeast inh) | MC4R barr ag inactive | MOR-DOR barr ag inactive
O=C(NC(Cc1cn(Cc2ccccc2)cn1)C(=O)O)OCC1c2ccccc2-c2ccccc21 (stereo not drawn)	none (no result: NLRP3 yeast inh, Bfl-1 A1 inh, NALP1 yeast inh, MC4R antagonist, MC4R barr agon)
Cc1cccc(-n2nnnc2SCC(=O)c2cc(C)n(Cc3ccco3)c2C)c1	MC4R barr agon 27 | MC4R barr ag 16 | MOR-DOR barr ag inactive
CCOc1ccc(C(=O)Nc2ccc(NC(=O)c3ccco3)c(Cl)c2)cc1Cl	MC4R barr agon 36 | MC4R barr ag inactive | MOR-DOR barr ag 19
Cn1c(=O)c(C(=O)NNC(=O)c2cccc(Cl)c2)c(O)c2ccccc21	MC4R barr agon 9.8 | MC4R barr ag inactive | MOR-DOR barr ag inactive
Cc1ccccc1-c1nc(-c2ccc(NC(=O)c3ccc(Br)o3)cc2)no1	MC4R barr agon 30 | MC4R barr ag 21 | MOR-DOR barr ag inactive
O=C(O)C1(Nc2ccc([N+](=O)[O-])cc2[N+](=O)[O-])CCCC1	none (no result: NLRP3 yeast inh, Bfl-1 A1 inh, NALP1 yeast inh)
O=C(Nc1ccc(NC(=O)c2sc3ccccc3c2Cl)cc1Cl)c1ccco1	MC4R barr agon 36 | MC4R barr ag 8.8 | MOR-DOR barr ag inactive
COc1ccc(CNC(=O)c2cn(Cc3ccc(S(=O)(=O)N(C)C)cc3)c(=O)s2)cc1	none (no result: NLRP3 yeast inh, Bfl-1 A1 inh, NALP1 yeast inh)
Cc1nc(SCC(=O)NCC2CCCO2)c2cc(-c3ccccc3)sc2n1 (stereo not drawn)	none (no result: NALP1 yeast inh)
CCn1cnnc1SCC(=O)Nc1ccccc1C(=O)NC1CC1	none (no result: NALP1 yeast inh)
C=CCOc1ccc(Br)cc1/C=C1/SC(=Nc2ccc(C(=O)O)cc2)NC1=O	none (no result: NLRP3 yeast inh, Bfl-1 A1 inh)
O=C(COC(=O)/C=C/c1cccs1)Nc1nc(-c2ccccc2)cs1	NALP1 yeast inh 63.1, MC4R barr agon 31.7 | MC4R barr ag inactive | MOR-DOR barr ag inactive
O=C(COn1nnc2ccc(Cl)cc21)NC12CC3CC(CC(C3)C1)C2	MC4R barr agon 12.5 | MC4R barr ag inactive | MOR-DOR barr ag inactive
Cc1ccc(S(=O)(=O)N2C[C@H]3C(=O)C[C@@H](c4ccccc4F)N(S(=O)(=O)c4ccc(C)cc4)[C@H]3C[C@H]2c2cccc3ccccc23)cc1	none (no result: NLRP3 yeast inh, Bfl-1 A1 inh, NALP1 yeast inh)
O=C(CSCc1ccc(Cl)cc1)Nc1ccc(-c2nnc(-c3ccccc3)o2)cc1	MC4R barr agon 9.9 | MC4R barr ag inactive | MOR-DOR barr ag inactive
O=C(CO/N=C/c1ccccc1OC(F)F)N1CCc2ccccc21	MC4R barr agon 10.8 | MC4R barr ag inactive | MOR-DOR barr ag inactive
O=C(NC1CCCCC1)c1ccc(CS(=O)(=O)c2ccc(Cl)cc2)o1	none
COCC#Cc1cnc2c(c1)C(=O)N([C@H](C)CO)C[C@H](C)[C@@H](CN(C)S(=O)(=O)c1ccccc1)O2	none (no result: NLRP3 yeast inh, Bfl-1 A1 inh, NALP1 yeast inh)
OC(CNCCc1ccc(Cl)cc1)COc1ccc2ccccc2c1 (stereo not drawn)	MC4R barr agon 20.0 (no result: NLRP3 yeast inh, Bfl-1 A1 inh) | MC4R barr ag 14.8 | MOR-DOR barr ag inactive
CCOc1cc(C(=O)Nc2ccc3c(c2)OCO3)ccc1OCCOc1ccccc1Cl	MC4R barr agon 10 (no result: NALP1 yeast inh) | MC4R barr ag 12 | MOR-DOR barr ag inactive
CCC(=O)c1ccc(N2CCN(C(=O)c3cccs3)CC2)c(F)c1	none
COc1cccc(-n2nc(C(=O)Nc3ccc4c(c3)OCO4)c3ccccc3c2=O)c1	none
O=S(=O)(c1ccc2nc(-c3ccccc3)[nH]c2c1)N1CCN(c2ccc(Cl)cc2)CC1	MC4R barr agon 11 | MC4R barr ag inactive | MOR-DOR barr ag inactive

Screening data deposited in PubChem by several laboratories.
